Source: PubChem BioAssay (several laboratories)
S1P3 antag – antagonists of human S1P3 receptor; Q99500; CHO S1P3 NFAT-BLA reporter, FRET fluorescence, antagonist mode; inhibition, % at 4.98 µM; hit rate 0.27% among 170,000;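 active means inhibition above the plate cutoff, the mean inhibition of test wells on that plate plus 3 SD, cut at about 28% in these data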;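 further: cells challenged with S1P at its EC80 of 0.8 µM; blue over green emission ratio from cleaved BLA substrate after 4 h stimulation; 0% = S1P-stimulated wells and 100% = unstimulated DMSO-only wells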
HMGR II inh – inhibitors of class II HMG-CoA reductase from Enterococcus faecalis. purified E. faecalis HMGR, NADPH absorbance 340 nm kinetic. inhibition, % at 10 µM. hit rate 0.41% among 190,000;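 active means inhibition above a set limit, the median over all tested compounds plus 3 SD, cut at about 9.5% in these data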;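 further: enzyme runs in reverse so mevalonate oxidation gives rising NADPH absorbance; 0% = complete reaction with DMSO and 100% = background rate lacking mevalonate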
Calb biofilm kill – mixture kills Candida albicans biofilm cells. C. albicans biofilm persisters + clotrimazole, fluorescence viability; primary screen in compound mixtures of four per well. inhibition, % at 7.6 µM. hit rate 0.02% among 120,000. AID 1242;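 active means inhibition above 30.3% in the primary screen of four-compound pools, then above 30% when the compound was retested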;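 further: compounds exposed to preformed 24 h biofilms for 48 h; 0% = untreated biofilm control and 100% = clotrimazole plus chlorhexidine kill blank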
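Incubation: 24 h biofilm formation, then 48 h compound exposure, 37 °C | Material: C. albicans biofilms | Buffer or medium: RPMI/MOPS medium, pH 7.0 | Measured by: 2-h Alamar Blue fluorescence, 535/590 nm excitation/emission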
Rad51 HR inh – blocks human Rad51 in homologous recombination; Q06609; hRad51 DNA strand exchange, fluorescence dequenching; inhibition, % at 10 µM; hit rate 0.085% among 200,000; AID 1385;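 active means inhibition above 40% at the single screening dose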;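 further: 0% = DMSO control wells and 100% = blanks with heterologous ssDNA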
Target sequence (Q06609 whole entry, looked up): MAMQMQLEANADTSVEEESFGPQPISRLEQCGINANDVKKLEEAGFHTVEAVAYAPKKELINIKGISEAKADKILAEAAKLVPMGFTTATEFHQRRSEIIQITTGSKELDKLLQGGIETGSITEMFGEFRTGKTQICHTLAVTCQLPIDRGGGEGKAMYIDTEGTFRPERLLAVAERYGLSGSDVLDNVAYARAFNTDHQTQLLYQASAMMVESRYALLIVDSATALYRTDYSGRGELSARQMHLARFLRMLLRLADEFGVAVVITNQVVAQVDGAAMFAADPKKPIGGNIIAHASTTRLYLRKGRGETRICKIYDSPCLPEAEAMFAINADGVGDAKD
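Material: Human Rad51 nucleoprotein filaments preassembled on unlabelled ssDNA | Also added: Labelled 47-mer dsDNA for strand exchange | Dosing: Single dose, 10 µM final compound | Schedule: 30-min compound preincubation and 15-min exchange, both room temperature | Technique: Fluorescence dequenching at 485/520 nm | Measure: Percent inhibition relative to plate controls and blanks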
S1P4 antag – human S1P4 receptor antagonism; O95977; S1P4-expressing cells, antagonist mode, reporter read-out; inhibition, % at 4.98 µM; hit rate 0.26% among 220,000; AID 1510; in the data active means inhibition above about 29%;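 further: 0% = wells stimulated with agonist and 100% = vehicle wells without agonist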
Target sequence (O95977 whole entry, looked up): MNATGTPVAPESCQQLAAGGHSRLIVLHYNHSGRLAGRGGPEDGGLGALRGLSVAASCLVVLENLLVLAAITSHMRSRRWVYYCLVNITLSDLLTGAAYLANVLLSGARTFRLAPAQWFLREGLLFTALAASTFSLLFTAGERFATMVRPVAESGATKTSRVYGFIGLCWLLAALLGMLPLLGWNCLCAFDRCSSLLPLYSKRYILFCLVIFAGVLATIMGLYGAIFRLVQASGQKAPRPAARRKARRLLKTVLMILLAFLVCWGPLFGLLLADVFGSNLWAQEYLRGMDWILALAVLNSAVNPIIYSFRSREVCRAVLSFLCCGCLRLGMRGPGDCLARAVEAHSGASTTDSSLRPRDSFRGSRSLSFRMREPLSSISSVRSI
S1P4 agonist – human S1P4 receptor agonism | hit rate 0.35% among 220,000 | AID 1509 | O95977 | activation, % at 4.98 µM | S1P4-expressing cell line, agonist reporter assay; in the data active means activation above about 11%;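 further: 0% = DMSO vehicle and 100% = reference agonist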
S1P4 ag conf – human S1P4 agonism, confirmation; shares compounds with S1P4 agonist; S1P4 agonist cell-based reporter assay; activation, % at 4.98 µM; hit rate 7% among 740; AID 1523; in the data active means activation above about 12%;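 further: 0% = vehicle and 100% = full reference agonist response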
S1P1 ag – human S1P1 agonism as S1P4 agonist counter-screen | shares compounds with S1P4 agonist | S1P1 agonist cell-based assay, activation | activation, % at 4.98 µM | hit rate 4% among 740; in the data active means activation above about 21%;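 further: 0% = vehicle wells and 100% = reference agonist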
Active calls of the source: *; . = no result shown. Only some compounds are listed: those with a hit (about 1.2% of all), similar ones and a draw of the others.

SMILES | S1P3 antag | HMGR II inh | Calb biofilm kill | Rad51 HR inh | S1P4 antag | S1P4 agonist | S1P4 ag conf | S1P1 ag
Cc1ccccc1Nc1nc(-c2cccnc2)nc2ccccc12 | 4 | -1 | 13 | . | 0 | -2 | . | .
COc1cnc(-c2ccccn2)nc1Oc1ccccc1Cl | . | -4 | . | -4 | -8 | -1 | . | .
CC(C)C[C@H](NC(=O)c1nc[nH]c1C(=O)N(C)Cc1ccccc1)C(=O)OCc1ccccc1 | -10 | -2 | 14 | -7 | -2 | 0 | . | .
COc1ccc(CNC(=O)C(c2ccncc2)N(C(=O)Cc2cccs2)c2ccccc2)cc1 (stereo not drawn) | -1 | 3 | 8 | 1 | 3 | 2 | . | .
CCn1ncc(/C=N/N=C2\CCC3C4CCc5cc(O)ccc5C4CCC23C)c1C (stereo not drawn) | . | -2 | . | 3 | -7 | 0 | . | .
CCOC(=O)c1ccc(CSc2nnc(C)n2N)o1 | . | -5 | . | 2 | 9 | 1 | . | .
COc1ccc(C(=O)NCC(=O)Nc2cccc(S(=O)(=O)NCc3ccco3)c2)cc1OC | -15 | 3 | 6 | . | 9 | -2 | . | .
CC(C)(C)c1ccc(OCC(=O)Nc2ccc3c4c(cccc24)C(=O)NC3=O)cc1 | -7 | -3 | 11 | -61 | -11 | 19* | 1 | -4
Nc1ccc(S(=O)(=O)Nc2nccc(/C=C/c3ccccc3F)n2)cc1 | 9 | -3 | 4 | 0 | 22 | 0 | . | .
O=C(CCC1CCCCC1)Nc1nccs1 | -9 | -5 | 18 | -1 | -4 | 126* | -1 | -2
CCc1ccc2nc3n[nH]c(N)c3cc2c1 | . | -5 | . | 3 | -14 | -1 | . | .
COc1ccccc1CNC(=O)CSc1ccc(-c2ccncc2)nn1 | -5 | -5 | 14 | -2 | -2 | 29* | -1 | 5
CC1CCN(C(=O)C2c3ccccc3C(=O)N3CCc4ccccc4C23)CC1 (stereo not drawn) | 32 | -7 | . | 3 | -18 | -2 | . | .
Nc1nc(NCC2CCCO2)nc(Nc2ccc(F)cc2)c1[N+](=O)[O-] (stereo not drawn) | 6 | 5 | 18 | 5 | -10 | 25* | -3 | -1
Cc1cc(NC(=O)NN2CCOCC2)nn1-c1c(Cl)cc(Cl)cc1Cl | 6 | . | 16 | -14 | 10 | 1 | . | .
O=C(Oc1cccc2cccnc12)c1cccc([N+](=O)[O-])c1 | -6 | 2 | 13 | 0 | -10 | -1 | . | .
COc1ccccc1NC(=O)c1c(NC(=O)c2ccco2)sc2c1CCC2 | 18 | -1 | . | 1 | -11 | 14* | 0 | -3
Cc1c(Cl)cccc1NC(=O)CC(C(=O)O)C1CCCO1 (stereo not drawn) | -21 | -1 | . | -14 | -10 | 0 | . | .
Nn1c(SCC(=O)Nc2cccc(F)c2)nnc1C1CCCCC1 | 1 | -3 | . | -2 | -4 | 18* | -1 | 7
CCOc1ccc(-c2nnn(CC(=O)NCc3ccco3)n2)cc1OCC | . | -6 | 15 | 5 | -2 | 1 | . | .
CCOC(=O)C1=C(C)NC(=O)NC1c1ccc(N2CCC(c3ccccc3)=N2)cc1 (stereo not drawn) | -15 | 0 | 3 | . | 1 | 15* | 7 | 16
Cc1cc(N(CCO)CCO)ccc1N=Nc1cc(F)ccc1F | -17 | 3 | 2 | 4 | 4 | 11* | -2 | -5
CC(=O)OCC1(C)CN(c2ccccc2)N(C(=O)c2ccc(C(C)(C)C)cc2)C1=O (stereo not drawn) | -3 | 2 | 6 | 6 | 3 | 25* | -2 | -5
CC(C)CC(=O)Nc1ccc(-c2nnn(CC(=O)NCc3ccco3)n2)cc1 | -10 | -3 | 15 | 23 | -4 | 14* | -2 | -5
COCCn1c(=O)sc2ccccc2c1=O | -12 | -11 | 13 | -2 | -18 | 27* | -1 | -2
SMILES | S1P3 antag | HMGR II inh | Calb biofilm kill | Rad51 HR inh | S1P4 antag | S1P4 agonist | S1P4 ag conf | S1P1 ag
CCn1c(=O)c2c3c(sc2n2c(=S)[nH]nc12)CCC3 | . | -4 | . | 1 | -12 | 23* | -2 | -3
Cc1nc(-c2ccncc2)sc1C(=O)Nc1ccc(Br)cc1 | -14 | 3 | 6 | 2 | 4 | 20* | -1 | -8
CC(=O)c1cnc2sccn2c1=O | -24 | -2 | 4 | 15 | -6 | 16* | -3 | -4
CCN(CC)Cc1c(O)c(Cl)cc2c(C)cc(=O)oc12 | -20 | -9 | -2 | -5 | -2 | 6 | . | .
CN(Cc1nc2ccccc2c(=O)[nH]1)Cc1nc2ccsc2c(=O)[nH]1 | -7 | -7 | -2 | 7 | -15 | -2 | . | .
O=C(CN(c1ccccc1)S(=O)(=O)c1ccccc1)N1CCOCC1 | -16 | 0 | 11 | 9 | 4 | 0 | . | .
COc1ccc(CCN/C=C2/CC(=O)NC2=O)cc1OC | -32 | -7 | . | 0 | 5 | 17* | -1 | 2
COc1ccc2cc(/C=N/O)c(Cl)nc2c1 | 11 | -4 | 4 | 1 | 0 | 0 | . | .
CSCCC(NC(N)=O)C(=O)NCc1cccc(Cl)c1 (stereo not drawn) | . | -4 | . | . | -5 | -3 | . | .
COc1cc(NC2=CC(=O)CC(C)(C)C2)cc(OC)c1 | -12 | 2 | . | -1 | -2 | 28* | -1 | 3
COc1cc2c(cc1OC)C(c1cccs1)N(C(=O)c1ccncc1)CC2 (stereo not drawn) | -16 | -4 | 3 | . | -19 | 1 | . | .
C=CCNC(=O)c1ccc(OC)cc1 | -16 | . | 24 | . | -2 | 15* | -1 | 4
COc1ccc2cc(/C=N/NC(=O)c3ccc(CN(c4cccc(Cl)c4Cl)S(C)(=O)=O)cc3)c(Cl)nc2c1 | 4 | -4 | 7 | . | 16 | 43* | -2 | -5
O=S(=O)(c1cccs1)N1CCN(S(=O)(=O)c2cccs2)CC1 | -3 | -4 | 11 | -8 | 6 | 3 | . | .
C=C1CCN([C@@H](CC(C)C)C(=O)NCc2ccc(Cl)c(Cl)c2)S(=O)(=O)c2ccccc21 | . | . | . | -3 | . | . | . | .
O=C(Cn1nnc(-c2ccncc2)n1)Nc1ccc2c(c1)CCC2 | -10 | -2 | . | 6 | 1 | 1 | . | .
CN1CCN(C(=O)C(N)Cc2ccccc2)CC1 (stereo not drawn) | -7 | -4 | 9 | 2 | 4 | 18* | -2 | -1
Cc1c(C(=O)O)cccc1-n1c(C)cc(/C=N/NC(=O)c2cc3ccccc3o2)c1C | 0 | -10 | 18 | -6 | -14 | 0 | . | .
O=C(O)CCn1c(-c2ccccc2)cc2c1CCCC2=O | -20 | 0 | . | -2 | -5 | 1 | . | .
CCOC1CCc2c(C)nc(N)nc2S1 (stereo not drawn) | -2 | . | 2 | -14 | 2 | 24* | -2 | 0
CN(c1nc2nonc2nc1NC1CC1)C1CCOC1 (stereo not drawn) | 5 | 0 | 12 | 7 | -5 | 12* | -2 | 5
CN(C[C@H](Cc1ccccc1)N(C[C@@H](Cc1cccc2ccccc12)N(CCc1ccccc1)N=O)N=O)N=O | -22 | -1 | 17 | 3 | -7 | -1 | . | .
